# Assays:
# Type in all cases: functional
# SR = assay: Growth inhibition of human SR cells after 48 hrs by sulforhodamine B assay
# Method in brief: (§1)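 Run in the NCI 60-human-tumour-cell-line panel, tested over a 5-log dose range. Dose–response curves gave three values per cell line, each as a log10 molar concentration: GI50 (50% inhibition of net cell growth), TGI (total inhibition of net growth) and LC50 (50% net cell death). The mean graph midpoint is the arithmetic mean over all lines, with insensitive lines entered at the highest concentration tested.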
# EKVX = assay: Growth inhibition of human EKVX cells after 48 hrs by sulforhodamine B assay
# Method in brief: (§2)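 NCI 60-human-tumor-cell-line panel, with compounds tested over a 5-log dose range. Values are taken from dose-response curves as log10 molar concentrations: GI50 is 50% net growth inhibition, TGI is total growth inhibition, and LC50 is 50% net cell death.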
# 786-0 = assay: Growth inhibition of human 786-0 cells after 48 hrs by sulforhodamine B assay; settings: 786-0, 48 h; method in brief: as §2
# NCI/ADR-RES = assay: Growth inhibition of human NCI/ADR-RES cells after 48 hrs by sulforhodamine B assay; method in brief: as §2
# SF-539 = assay: Growth inhibition of human SF539 cells after 48 hrs by sulforhodamine B assay; settings: SF-539, 48 h; method in brief: as §2
# HOP-62 = assay: Growth inhibition of human HOP62 cells after 48 hrs by sulforhodamine B assay; settings: HOP-62, 48 h; method in brief: as §2
# HOP-92 = assay: Growth inhibition of human HOP92 cells after 48 hrs by sulforhodamine B assay; settings: HOP-92, 48 h; method in brief: as §2
# T47D = assay: Growth inhibition of human T47D cells after 48 hrs by sulforhodamine B assay; method in brief: as §1
# OVCAR-3 = assay: Growth inhibition of human OVCAR-3 cells after 48 hrs by sulforhodamine B assay; settings: OVCAR-3, 48 h; method in brief: as §2
# HL-60(TB) = assay: Growth inhibition of human HL-60(TB) cells after 48 hrs by sulforhodamine B assay; settings: HL-60, 48 h
# Method in brief: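 Tested only on compounds active in a three-line prescreen, in the NCI 60-human-tumour-cell-line panel over a 5-log dose range. Values come from dose–response curves as log10 molar GI50, the concentration inhibiting 50% net cell growth. Log10 TGI (total growth inhibition) and log10 LC50 (50% net cell death) were derived too. Mean graph midpoints include insensitive lines at the highest concentration tested.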
# CCRF-CEM = assay: Growth inhibition of human CCRF-CEM cells after 48 hrs by sulforhodamine B assay; method in brief: as §2
# MOLT-4 = assay: Growth inhibition of human MOLT4 cells after 48 hrs by sulforhodamine B assay; settings: MOLT-4, 48 h; method in brief: as §2
# BT-549 = assay: Growth inhibition of human BT549 cells after 48 hrs by sulforhodamine B assay; settings: BT-549, 48 h; method in brief: as §2
# [1] = Growth inhibition of human Hs 578T cells after 48 hrs by sulforhodamine B assay; method in brief: as §2
# SN12C = assay: Growth inhibition of human SN12C cells after 48 hrs by sulforhodamine B assay; method in brief: as §1
# Malme-3M = assay: Growth inhibition of human MALME-3M cells after 48 hrs by sulforhodamine B assay; method in brief: as §2
# HT-29 = assay: Growth inhibition of human HT-29 cells after 48 hrs by sulforhodamine B assay; settings: HT-29, 48 h; method in brief: as §2
# CAKI-1 = assay: Growth inhibition of human Caki1 cells after 48 hrs by sulforhodamine B assay; settings: CAKI-1, 48 h; method in brief: as §2
# NCI-H522 = assay: Growth inhibition of human NCI-H522 cells after 48 hrs by sulforhodamine B assay; settings: NCI-H522, 48 h; method in brief: as §2
# LOX IMVI = assay: Growth inhibition of human LOXIMVI cells after 48 hrs by sulforhodamine B assay; method in brief: as §2
# OVCAR-5 = assay: Growth inhibition of human OVCAR5 cells after 48 hrs by sulforhodamine B assay; settings: OVCAR-5, 48 h; method in brief: as §2
# ACHN = assay: Growth inhibition of human ACHN cells after 48 hrs by sulforhodamine B assay
# SK-MEL-2 = assay: Growth inhibition of human SK-MEL-2 cells after 48 hrs by sulforhodamine B assay; settings: SK-MEL-2, 48 h; method in brief: as §2
# A498 = assay: Growth inhibition of human A498 cells after 48 hrs by sulforhodamine B assay; settings: A498, 48 h; method in brief: as §2
# HCT-15 = assay: Growth inhibition of human HCT15 cells after 48 hrs by sulforhodamine B assay; settings: HCT-15, 48 h; method in brief: as §2
# NCI-H322M = assay: Growth inhibition of human NCI-H322M cells after 48 hrs by sulforhodamine B assay; method in brief: as §2
# KM12 = assay: Growth inhibition of human KM12 cells after 48 hrs by sulforhodamine B assay; settings: KM12, 48 h; method in brief: as §2
# K562 = assay: Growth inhibition of human K562 cells after 48 hrs by sulforhodamine B assay; settings: K562, 48 h; method in brief: as §2
# UO-31 = assay: Growth inhibition of human UO31 cells after 48 hrs by sulforhodamine B assay; settings: UO-31, 48 h; method in brief: as §1
# [2] = read-out: pLC50 (the source's name) (converted)
smiles,measurement,setting,value
COc1ccc(Oc2nc3cc(N)cc(N)c3nc2-c2ccccc2)cc1,GI50,SR,18.6 µM
same,LC50 (concentration giving 50% net cell death),SR,> 100 µM
same,TGI,SR; read-out: pTGI (converted),> 100 µM
same,GI50,EKVX,24.5 µM
same,LC50 (50% net cell kill),EKVX,> 100 µM
same,TGI,EKVX; read-out: pTGI (converted),63.1 µM
same,GI50,786-0,24.5 µM
same,CC50,786-0; [2],> 100 µM
same,TGI,786-0; read-out: pTGI (converted),> 100 µM
same,GI50,NCI/ADR-RES,60.3 µM
same,CC50,NCI/ADR-RES; [2],> 100 µM
same,TGI,NCI/ADR-RES; read-out: pTGI (converted),> 100 µM
same,GI50,SF-539,23.4 µM
same,LC50,SF-539,> 100 µM
same,TGI,SF-539; read-out: pTGI (converted),61.7 µM
same,GI50,HOP-62,19.5 µM
same,LC50,HOP-62,87.1 µM
same,TGI,HOP-62; read-out: pTGI (converted),40.7 µM
same,LC50 (50% net cell death),HOP-92,77.6 µM
same,TGI,HOP-92; read-out: pTGI (converted),8.13 µM
same,GI50,T47D,15.1 µM
same,CC50,T47D; [2],> 100 µM
same,TGI,T47D; read-out: pTGI (converted),97.7 µM
same,GI50,OVCAR-3,14.8 µM
same,CC50,OVCAR-3; [2],> 100 µM
same,TGI,OVCAR-3; read-out: pTGI (converted),72.4 µM
same,GI50,HL-60(TB),15.5 µM
same,LC50,HL-60(TB),> 100 µM
same,TGI,HL-60(TB); read-out: pTGI (converted),> 100 µM
same,GI50,CCRF-CEM,2.95 µM
same,LC50,CCRF-CEM,> 100 µM
same,TGI,CCRF-CEM; read-out: pTGI (converted),12.6 µM
same,GI50,MOLT-4,5.37 µM
same,LC50,MOLT-4,> 100 µM
same,TGI,MOLT-4; read-out: pTGI (converted),93.3 µM
same,GI50,BT-549,32.4 µM
same,CC50,BT-549; [2],> 100 µM
same,TGI,BT-549; read-out: pTGI (converted),> 100 µM
same,GI50,[1],24.5 µM
same,CC50,[1]; [2],> 100 µM
same,TGI,[1]; read-out: pTGI (converted),> 100 µM
same,GI50,SN12C,50.1 µM
same,CC50,SN12C; [2],> 100 µM
same,TGI,SN12C; read-out: pTGI (converted),> 100 µM
same,GI50,Malme-3M,51.3 µM
same,CC50,Malme-3M; [2],> 100 µM
same,TGI,Malme-3M; read-out: pTGI (converted),> 100 µM
same,GI50,HT-29,39.8 µM
same,LC50,HT-29,> 100 µM
same,TGI,HT-29; read-out: pTGI (converted),> 100 µM
same,GI50,CAKI-1,79.4 µM
same,CC50,CAKI-1; [2],> 100 µM
same,TGI,CAKI-1; read-out: pTGI (converted),> 100 µM
same,GI50,NCI-H522,31.6 µM
same,LC50,NCI-H522,> 100 µM
same,TGI,NCI-H522; read-out: pTGI (converted),> 100 µM
same,GI50,LOX IMVI,34.7 µM
same,LC50,LOX IMVI,> 100 µM
same,TGI,LOX IMVI; read-out: pTGI (converted),> 100 µM
same,GI50,OVCAR-5,95.5 µM
same,CC50,OVCAR-5; [2],> 100 µM
same,TGI,OVCAR-5; read-out: pTGI (converted),> 100 µM
same,GI50,ACHN,36.3 µM
same,CC50,ACHN; [2],> 100 µM
same,TGI,ACHN; read-out: pTGI (converted),> 100 µM
same,GI50,SK-MEL-2,25.1 µM
same,CC50,SK-MEL-2; [2],> 100 µM
same,TGI,SK-MEL-2; read-out: pTGI (converted),87.1 µM
same,GI50,A498,49 µM
same,CC50,A498; [2],> 100 µM
same,TGI,A498; read-out: pTGI (converted),> 100 µM
same,GI50,HCT-15,52.5 µM
same,LC50,HCT-15,> 100 µM
same,TGI,HCT-15; read-out: pTGI (converted),> 100 µM
same,GI50,NCI-H322M,> 100 µM
same,LC50,NCI-H322M,> 100 µM
same,TGI,NCI-H322M; read-out: pTGI (converted),> 100 µM
same,GI50,KM12,37.2 µM
same,LC50 (50% net cell kill),KM12,> 100 µM
same,TGI,KM12; read-out: pTGI (converted),> 100 µM
same,GI50,K562,26.3 µM
same,LC50,K562,> 100 µM
same,TGI,K562; read-out: pTGI (converted),> 100 µM
same,GI50,UO-31,28.2 µM
same,CC50,UO-31; [2],> 100 µM
same,TGI,UO-31; read-out: pTGI (converted),> 100 µM
